These results are taken from ChEMBL document CHEMBL1671666, “Anti-human immunodeficiency virus activity, cross-resistance, cytotoxicity, and intracellular pharmacology of the 3'-azido-2',3'-dideoxypurine nucleosides” (Antimicrob Agents Chemother, 2009).

Series [1] deals with Human immunodeficiency virus 1. Briefly: Antiviral activity against HIV1 infected in human PBMC assessed as inhibition of viral replication. The format is functional, organism-based. In outline:
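PBMC from healthy seronegative donors, isolated on a Ficoll-Hypaque gradient and stimulated with PHA for 2-3 days before infection. At least three independent experiments.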

Series [2] concerns mitochondrial DNA. Kind of series: Mitochondrial toxicity in human HepG2 cells assessed as percent inhibition of mitochondrial DNA at 10 uM after 14 days by real-time PCR. The format is cell-based. In outline:
(§1)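 Low-passage HepG2 cells seeded at 5,000 cells/well on collagen-coated plates and cultured 14 days with 10 or 100 μM NRTI. mtDNA and β-actin DNA quantified by real-time PCR in duplicate; mtDNA normalized to β-actin and expressed relative to untreated cells. At least two independent experiments; ranges given.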
(In qPCR the cycle at which signal appears reflects the starting amount.)

Series [3] concerns HepG2. Kind of series: Mitochondrial toxicity in human HepG2 cells assessed as percent mitochondrial DNA production at 10 uM after 14 days by real-time PCR relative to control. The format is cell-based. Conditions: hepg2, 336 h. The method in brief: as §1
Series [4] concerns Human immunodeficiency virus 1. Briefly: Antiviral activity against HIV1 harboring reverse transcriptase M184V mutant infected in human HeLa P4/R5 cells assessed as inhibition of viral replication. The format is functional, organism-based. Conditions: Human immunodeficiency virus 1, HeLa. In outline:
(§2)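 Single-replication-cycle assay in P4/R5 cells: HeLa stably carrying a Tat-activated β-galactosidase gene under an HIV LTR promoter, grown in phenol red-free DMEM with 10% FBS and 0.5 μg/ml puromycin. Virus stocks were titred in P4/R5 cells by threefold endpoint dilution (Reed–Muench).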

The test system of series [5] is Human immunodeficiency virus 1. Kind of series: Ratio of IC50 for HIV1 harboring reverse transcriptase M184V mutant infected in human HeLa P4/R5 cells to wild type HIV1 infected in human HeLa P4/R5 cells. The format is functional. The method in brief: as §2
The test system of series [6] is HepG2. Briefly: Mitochondrial toxicity in human HepG2 cells assessed as percent lactic acid production at 10 uM after 14 days by real-time PCR relative to beta-actin DNA. The format is cell-based. Conditions: hepg2, 336 h. The method in brief: (§3)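 HepG2 cells cultured 14 days with 10 or 100 μM NRTI. Lactic acid quantified with a D-/L-lactic acid enzymatic test kit and expressed relative to β-actin DNA and to untreated control.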

In series [7] the test system is beta-actin DNA. Briefly: Mitochondrial toxicity in human HepG2 cells assessed as percent inhibition of beta-actin DNA at 100 uM after 14 days by real-time PCR. The format is cell-based. The method in brief:
as §1

Series [8] relates to Human immunodeficiency virus 1. Briefly: Antiviral activity against HIV1 infected in human MT2 cells assessed as inhibition of viral replication. The format is functional, organism-based. Conditions: Human immunodeficiency virus 1, MT2.
In series [9] the test system is Human immunodeficiency virus 1. Briefly: Ratio of IC50 for HIV1 harboring reverse transcriptase K65R mutant infected in human HeLa P4/R5 cells to wild type HIV1 infected in human HeLa P4/R5 cells. The format is functional. The method in brief: as §2
Series [10] relates to HepG2. Kind of series: Mitochondrial toxicity in human HepG2 cells assessed as percent lactic acid production at 100 uM after 14 days by real-time PCR relative to beta-actin DNA. The format is cell-based. Conditions: hepg2, 336 h. In outline: as §3
Series [11] deals with Human immunodeficiency virus 1. Kind of series: Antiviral activity against HIV1 harboring reverse transcriptase K65R mutant infected in human HeLa P4/R5 cells assessed as inhibition of viral replication. Conditions: Human immunodeficiency virus 1, HeLa. The format is functional, organism-based. In outline: as §2
For series [12], the system named is mitochondrial DNA. Kind of series: Mitochondrial toxicity in human HepG2 cells assessed as percent inhibition of mitochondrial DNA at 100 uM after 14 days by real-time PCR. The format is cell-based. In outline: as §1
In series [13] the test system is Human immunodeficiency virus 1. Kind of series: Antiviral activity against HIV1 infected in human HeLa P4/R5 cells assessed as inhibition of viral replication. The format is functional, organism-based. Conditions: Human immunodeficiency virus 1, HeLa. In outline:
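Single-cycle assay in P4/R5 HeLa cells carrying an HIV LTR-driven, Tat-activated β-galactosidase gene. Cells kept in phenol red-free DMEM with 10% FBS and 0.5 μg/ml puromycin. Virus stock titred on these cells by threefold endpoint dilution (Reed-Muench). At least three independent experiments.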

Series [14] concerns HepG2. Briefly: Mitochondrial toxicity in human HepG2 cells assessed as percent mitochondrial DNA production at 100 uM after 14 days by real-time PCR relative to control. Conditions: hepg2, 336 h. The format is cell-based. The method in brief:
as §1

The test system of series [15] is beta-actin DNA. Kind of series: Mitochondrial toxicity in human HepG2 cells assessed as percent inhibition of beta-actin DNA at 10 uM after 14 days by real-time PCR. The format is cell-based. The method in brief:
as §1

Turning to `Nc1ccn([C@@H]2CS[C@H](CO)O2)c(=O)n1` [LAMIVUDINE], the 50% inhibitory concentration (IC50) (commonly the concentration that inhibits the measured activity by half) in series [1] is 30 nM; in series [4], greater than 60000 nM; in series [8], 600 nM; in series [11], 60500 nM; in [13], 780 nM. Moreover, the inhibition at 336 h, 10 µM with mitochondrial DNA [2] and with beta-actin DNA [15] was less than 1% each time. Besides, the Activity in the series on HepG2 [3] came out at 119%; with HepG2 [6], 105%; with HepG2 [10], 416%; in the series on HepG2 [14], 0.6%. For the same compound, the “Ratio IC50” value in series [5] is greater than 75; in [9] it was 77. Also, the inhibition (usually the percentage by which the read-out fell short of the control) at 336 h, 100 µM with beta-actin DNA [7] came to 94.3%; in the series on mitochondrial DNA [12], 100%.
